Experiment [1] is described as follows: Inhibition of Wnt2/beta-catenin signaling pathway in human A549 cells assessed as inhibition of Tcf/Lef transcriptional activity at cell proliferation IC50 after 24 hrs by dual luciferase reporter gene assay. The following applies: dose or concentration not given here. It counts as cell-based. In a few lines: (§1)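 A549/Wnt2 cells co-transfected by lipofection with pSuper-Topflash (eight TCF sites driving firefly luciferase) or mutant pSuperFopflash, plus pRL-TK renilla for normalization. Compounds added at 37 °C for 24 h. Lysates read by dual-luciferase assay. Firefly/renilla ratio reported as mean ± SEM of triplicates, relative to non-treated cells.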
For orientation: A reporter such as luciferase makes a cellular process visible.

For experiment [2], the system named is A549. Kind of experiment: Inhibition of total beta-catenin expression in human A549 whole cell extract at cytotoxicity IC50 by Western blot analysis. It counts as functional, cell-based. A general note: Immunoblotting shows a protein as a band on a membrane.
The test system of experiment [3] is A549. Briefly: Inhibition of cytosolic beta-catenin expression in human A549 cells at cytotoxicity IC50 by Western blot analysis. In kind it is functional, cell-based.
In experiment [4] the test system is A549. Briefly: Inhibition of nucleus beta-catenin expression in human A549 cells at cytotoxicity IC50 by Western blot analysis. In kind it is functional, cell-based.
Experiment [5] has as its system A549. Briefly: Inhibition of cyclin D1 mRNA expression in human A549 cells expressing Wnt2 after 24 hrs by RT-PCR analysis. It counts as functional, cell-based.
Experiment [6] has as its system A549. Briefly: Antiproliferative activity against human A549 cells expressing Wnt2 after 72 hrs by MTS assay. It counts as functional, cell-based. The settings on record: for IC50: A549, 72 h. In a few lines:
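A549 cells stably transfected with pUSEampWnt2 (G418-selected), grown in RPMI-1640 with 10% FBS at 37 °C, 5% CO2. Seeded at 3 × 10^3 cells/well and allowed to attach ~24 h. Treated with a range of concentrations.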
Background: Tetrazolium assays rely on reduction of a dye to a coloured formazan, in cell work by metabolically active cells.

Experiment [7] deals with A549. Briefly: Cytotoxicity against human A549 cells expressing Wnt2 after 24 to 72 hrs by MTS assay. It counts as functional, cell-based. The essentials: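 Wnt2-overexpressing A549 cells (stable pUSEampWnt2, G418 selection) in RPMI-1640 with 10% FBS. Seeded at 8 × 10^3 cells/well and allowed ~24 h to attach. Exposed to a range of concentrations. Viability measured 24 h after treatment by MTS (30 min at 37 °C, A490); IC50 derived.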

Experiment [8] deals with A549. Kind of experiment: Ratio of IC50 for antiproliferative activity against human A549 cells to IC50 for cytotoxicity against human A549 cells. In kind it is functional. The essentials:
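Ratio of two MTS IC50s in A549/Wnt2 cells. Proliferation: 3 × 10^3 cells/well, read at 72 h. Cytotoxicity: 8 × 10^3 cells/well, read 24 h after treatment.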

Experiment [9] in a line: Inhibition of Wnt2/beta-catenin signaling pathway in human A549 cells assessed as inhibition of Tcf/Lef transcriptional activity after 24 hrs by dual luciferase reporter gene assay. The following applies: A549, 24 h. In kind it is cell-based. The essentials:
as §1

The source made the active and inactive calls. The calls are words filed in the database; no cut-off is given here.

The text below walks through data of ChEMBL document CHEMBL1821693, “A novel 3-arylethynyl-substituted pyrido[2,3,-b]pyrazine derivatives and pharmacophore model as Wnt2/β-catenin pathway inhibitors in non-small-cell lung cancer cell lines” (Bioorg Med Chem, 2011).

In general, inhibition refers to the relative decrease from the control value, in per cent. The term IC50 denotes the concentration that inhibits the measured activity by half. Take `CCN(CC)CCOc1nc2cccnc2nc1C#Cc1ccc(OC)cc1`: the inhibition was 50% in [1] and “Dose-dependent effect” in the experiment on A549 [6]. The inhibition entry in the experiment with A549 [2], in the experiment with A549 [3], in the experiment with A549 [4] and with A549 [5] was “Active” each time. Moreover, the IC50 in the experiment with A549 [6] stood at 0.208 µM; in the experiment with A549 [7], 0.64 µM. In addition, the “Ratio IC50” value in the experiment with A549 [8] amounted to 3.07.

In the case of `CN1CCCC(Oc2nc3cccnc3nc2C#Cc2ccccc2)C1` (stereo unspecified), the inhibition in experiment [1] was determined as 30%. Besides, the inhibition entry in the experiment with A549 [2], in the experiment on A549 [3] and in the experiment with A549 [4] was “Active” throughout. The compound further gave an IC50 with A549 [7] of 0.72 µM.

With `CN(C)CCOc1nc2ccccc2nc1C#Cc1ccccc1`, the IC50 in [9] amounted to 0.758 µM.

Turning to `CC(C)N(CCOc1nc2cccnc2nc1C#Cc1cccc(F)c1)C(C)C`, the inhibition in experiment [1] turned out to be 50%. For the same compound, the inhibition result with A549 [2], in the experiment on A549 [3], with A549 [4] and in the experiment on A549 [5] was “Active” throughout. This compound registered an IC50 in the experiment with A549 [7] of 2.89 µM.

With `COc1c(C[C@@H](C)OC(=O)Oc2ccc(O)cc2)c2c3c(C[C@@H](C)OC(=O)c4ccccc4)c(OC)c(=O)c4c(O)cc(OC)c(c5c(OC)cc(O)c(c1=O)c52)c43` [CALPHOSTIN C], the IC50 with A549 [7] turned out to be 3.2 µM.

Take `COc1cc(C#Cc2nc3ncccc3nc2OCCCN(C)C)cc(OC)c1`: the inhibition in [1] came to 30%. The inhibition result in the experiment on A549 [2], in the experiment on A549 [3] and in the experiment on A549 [4] was “Active” in each case. Also, the IC50 with A549 [7] turned out to be 0.38 µM.

With `Cc1ccc(C#Cc2nc3ncccc3nc2OC(C)CN(C)C)cc1` (stereo unspecified), the inhibition in experiment [1] is 30%. Also, the inhibition entry with A549 [2], in the experiment with A549 [3] and in the experiment on A549 [4] was “Active” in each case. This compound registered an IC50 with A549 [7] of 1.9 µM.

In the case of `CN(C)CCOc1nc2cccnc2nc1C#Cc1cccc(F)c1`, the inhibition is 30% in experiment [1] and “Dose-dependent effect” in the experiment with A549 [6]. Moreover, the inhibition entry in the experiment with A549 [2], with A549 [3], with A549 [4] and in the experiment with A549 [5] was “Active” throughout. Further, the IC50 with A549 [6] amounted to 0.535 µM; in the experiment on A549 [7], 1.94 µM.

`C(#Cc1nc2ncccc2nc1OCCc1ccccn1)c1ccccc1`: the inhibition was 50% in experiment [1] and “Dose-dependent effect” in the experiment on A549 [6]. For the same compound, the inhibition result with A549 [2], with A549 [3], in the experiment with A549 [4] and in the experiment on A549 [5] was “Active” each time. The figures for the IC50 (in experiment [9]; in the experiment on A549 [6]; in the experiment on A549 [7]) were 0.12 µM, 0.043 µM and 0.2 µM, respectively.

With `COc1cccc(C#Cc2nc3ncccc3nc2OCCCN(C)C)c1`, in experiment [1], the inhibition worked out at 30%. Moreover, the inhibition entry with A549 [2], in the experiment on A549 [3] and in the experiment with A549 [4] was “Active” each time. Inhibition with A549 [7] was half-maximal at 0.28 µM (IC50).

On to `COc1ccc(C#Cc2nc3ncccc3nc2OCCN(C)C)c(C)c1`, for which the inhibition is 30% in [1] and “Dose-dependent effect” in the experiment on A549 [6]. For the same compound, the inhibition result in the experiment on A549 [2], in the experiment with A549 [3] and in the experiment with A549 [4] was “Active” in each case. Also, the IC50 in the experiment on A549 [6] stood at 0.83 µM; in the experiment with A549 [7] it was 2.95 µM.

On to `Fc1cccc(C#Cc2nc3ncccc3nc2OCCN2CCCC2)c1`, for which the inhibition in [1] was found to be 30%. The inhibition result in the experiment on A549 [2], in the experiment on A549 [3] and in the experiment with A549 [4] was “Active” in each case. The IC50 in the experiment with A549 [7] is 2.45 µM.

Consider `C(#Cc1nc2ncccc2nc1OCCN1CCCC1)c1ccccc1`, for which the inhibition in [1] was 30%. Moreover, the inhibition result with A549 [2], in the experiment with A549 [3] and in the experiment with A549 [4] was “Active” each time. In the experiment with A549 [7], this compound showed an IC50 of 0.72 µM.

For the compound `CN(C)c1cccc(COc2nc3cccnc3nc2C#Cc2ccccc2)c1`, the inhibition in [1] came to 30%. Moreover, the inhibition entry in the experiment on A549 [2], in the experiment on A549 [3] and in the experiment with A549 [4] was “Active” throughout. Moreover, in the experiment on A549 [7], 1.72 µM corresponded to half-maximal inhibition (IC50).

Consider `COc1cccc(C#Cc2nc3ncccc3nc2Cl)c1`, for which the inhibition in [1] is 50%. In addition, the inhibition entry in the experiment on A549 [2], in the experiment on A549 [3] and with A549 [4] was “Active” in each case. In the experiment on A549 [7], this compound yielded an IC50 of 4 µM.
